Data from publication PMC5929363 (Radiology, 2017).

Key:
[1] = Gd biodistribution in ex vivo rat tissue by ICP-MS
How it was run: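 Rats dosed i.v. with 10 μmol/kg probe. Tissues harvested ex vivo 1 and 14 days post-injection. Gadolinium measured by ICP-MS and expressed as % injected dose per gram of tissue.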

[2] = Gd elimination route; type: in vivo; settings: rat, 24-hour collection period, % of the Gd recovered
[3] = Gd blood plasma clearance in rats; type: in vivo; settings: rat, after 10 μmol/kg i.v., exponential decay fit, n=4/time point
How it was run: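 After i.v. probe injection, rat blood plasma sampled over 2 h (n = 4 per time point). Gadolinium quantified by HPLC/ICP-MS. Plasma concentration–time data fitted to exponential decay to give clearance half-life.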

[4] = In vivo plasma stability/metabolites by HPLC-ICP-MS; set-up: species or system rat; settings: HPLC-ICP-MS of blood plasma
How it was run: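 Rat plasma sampled over 2 h after i.v. probe injection. HPLC/ICP-MS separated intact probe from any metabolites. Intact probe expressed as percentage of circulating gadolinium at each time point.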

[5] = system: CCl4 mouse model of liver fibrosis; test: Molecular MR imaging of liver fibrosis, CCl4 mouse model, 7.0 T; type: in vivo
How it was run: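 C57BL6 mice received i.p. CCl4 0.4 μL/g (1:5 in olive oil) twice weekly for 10 weeks; controls received olive oil. Mice were imaged at baseline and 1 week after the last dose at 7.0 T under 1–2% isoflurane, using ungated T1-weighted RARE (TE 4.5 ms, factor 8, TR 600 ms) before and up to 30 min after i.v. 10 μmol/kg. Liver–muscle ΔCNR was analysed as AUC and at the time of maximal difference between fitted exponential curves. Analysis was blinded.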

[6] = system: BDL rat model of liver fibrosis; test: Molecular MR imaging of liver fibrosis, BDL rat model, 1.5 T; type: in vivo; settings: for ΔCNR at 15 minutes post CM-101 / Area under the ΔCNR curve (AUC), liver vs muscle: 1.5 T
How it was run: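 Male CD rats underwent common bile duct ligation or sham surgery and were imaged at day 19. Imaging at 1.5 T under 1–2% isoflurane used respiratory-gated 3D inversion-recovery FLASH (TI 250 ms, TE 2.44 ms, effective TR ~1000 ms), before and up to 30 min after i.v. 10 μmol/kg. ΔCNR was liver-minus-muscle SNR, giving AUC and ΔCNR at the maximal diseased–control difference time. R1 maps (TI 50–1000 ms) were acquired pre and 30 min post and fitted voxelwise. Analysis was blinded.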

[7] = baseline mice, n=11, 10 μmol/kg i.v.
[8] = sham rats, n=11, 10 μmol/kg i.v.

## CC(C)C[C@H](NC(=O)[C@@H]1CSSC[C@H](NC(=O)[C@H](Cc2c[nH]cn2)NC(=O)[C@H](Cc2c[nH]c3ccccc23)NC(=O)[C@H](CCCCNC(=O)CCC(C(=O)O)N2CCN(CC(=O)O)CCN(CC(=O)O)CCN(CC(=O)O)CC2)NC(=O)CNC(=O)CCC(C(=O)O)N2CCN(CC(=O)O)CCN(CC(=O)O)CCN(CC(=O)O)CC2)C(=O)N[C@@H]([C@@H](C)O)C(=O)N[C@@H]([C@@H](C)O)C(=O)N[C@@H](CCCCNC(=O)CCC(C(=O)O)N2CCN(CC(=O)O)CCN(CC(=O)O)CCN(CC(=O)O)CC2)C(=O)N[C@@H](Cc2ccccc2)C(=O)N2CCC[C@H]2C(=O)N[C@@H](Cc2c[nH]cn2)C(=O)N[C@@H](Cc2c[nH]cn2)C(=O)N[C@@H](Cc2ccc(O)cc2)C(=O)N1)C(=O)N[C@@H](Cc1ccc(O)cc1)C(=O)N[C@@H](Cc1ccc(-c2ccccc2)cc1)C(N)=O (stereo partly drawn) [CM-101]
[1]; rat tissues
  Fold drop of tissue Gd levels from 24-hours to 14 days: about 10 fold
[1]; rat, all tissues, 24 hours after CM-101 injection
  Tissue Gd levels at 24-hours (upper bound over all tissues): < 3.9±0.6 %ID/g
[1]; rat, bone, 24 hours after 10 μmol/kg i.v., ICP-MS, n=7
  Gd (% ID/g) @ 24-hours, Bone: 0.07±0.02 % ID/g
[1]; rat, bone, 14 days after 10 μmol/kg i.v., ICP-MS, n=8
  Gd (% ID/g) @ 14-days, Bone: 0.01 % ID/g
[1]; rat, kidney, 14 days after 10 μmol/kg i.v., ICP-MS, n=8
  Gd (% ID/g) @ 14-days, Kidney: 0.33±0.12 % ID/g
[2]
  Gd recovered found in the feces: 0.8%
  Gd recovered found in the urine: 99.2%
[3]
  Gd blood plasma clearance half-life t1/2: 6.8 ± 2.4 min
[4]; 60 – 120 minutes post injection
  Intact CM-101 as % of circulating Gd in plasma: about 50%
[4]; 3 minutes post injection
  Intact CM-101 as % of circulating Gd in plasma: 97%
[4]; 15 minutes post injection
  Intact CM-101 as % of circulating Gd in plasma: 77%
[5]; CCl4 treated mice (10 weeks), n=8, 10 μmol/kg i.v.
  Area under the ΔCNR curve (AUC), liver vs muscle: 601±150
[5]; CCl4 treated mice, n=8, 10 μmol/kg i.v.
  ΔCNR at 10 minutes post CM-101: 18.3±6.5
[5]; [7]
  Area under the ΔCNR curve (AUC), liver vs muscle: 163±54
  ΔCNR at 10 minutes post CM-101: 5.2±1.0
[6]; BDL rats, n=8, 10 μmol/kg i.v.
  ΔCNR at 15 minutes post CM-101: 13.6±3.2
[6]; BDL rats, n=8, 1.5 T
  Change in liver R1 relaxation rate (ΔR1) 30 minutes post CM-101 injection: 0.50 ± 0.23 s⁻¹
[6]; BDL rats, n=8, 19 days post procedure, 10 μmol/kg i.v.
  Area under the ΔCNR curve (AUC), liver vs muscle: 73.1±17.1
[6]; [8]
  Area under the ΔCNR curve (AUC), liver vs muscle: 23.2±15.2
  ΔCNR at 15 minutes post CM-101: 5.7±4.2
[6]; sham rats, n=11, 1.5 T
  Change in liver R1 relaxation rate (ΔR1) 30 minutes post CM-101 injection: 0.15 ± 0.14 s⁻¹
